# Compounds with a hit are over-represented: about 0.99% of the library has one in this group of screens.
# NSD2 HMT inh = NSD2 histone methyltransferase inhibitors, primary screen, biochemical, AlphaScreen, single concentration, set 2 | Histone-lysine N-methyltransferase NSD2 (Homo sapiens), O96028 | 310,000 compounds, 0.54% hits | inhibition, % at 12.5 µM | NSD2 peptide methylation, 120 min | AID 743445, 2014; in the data active = inhibition above about 50%
# Target sequence (O96028 whole entry, looked up): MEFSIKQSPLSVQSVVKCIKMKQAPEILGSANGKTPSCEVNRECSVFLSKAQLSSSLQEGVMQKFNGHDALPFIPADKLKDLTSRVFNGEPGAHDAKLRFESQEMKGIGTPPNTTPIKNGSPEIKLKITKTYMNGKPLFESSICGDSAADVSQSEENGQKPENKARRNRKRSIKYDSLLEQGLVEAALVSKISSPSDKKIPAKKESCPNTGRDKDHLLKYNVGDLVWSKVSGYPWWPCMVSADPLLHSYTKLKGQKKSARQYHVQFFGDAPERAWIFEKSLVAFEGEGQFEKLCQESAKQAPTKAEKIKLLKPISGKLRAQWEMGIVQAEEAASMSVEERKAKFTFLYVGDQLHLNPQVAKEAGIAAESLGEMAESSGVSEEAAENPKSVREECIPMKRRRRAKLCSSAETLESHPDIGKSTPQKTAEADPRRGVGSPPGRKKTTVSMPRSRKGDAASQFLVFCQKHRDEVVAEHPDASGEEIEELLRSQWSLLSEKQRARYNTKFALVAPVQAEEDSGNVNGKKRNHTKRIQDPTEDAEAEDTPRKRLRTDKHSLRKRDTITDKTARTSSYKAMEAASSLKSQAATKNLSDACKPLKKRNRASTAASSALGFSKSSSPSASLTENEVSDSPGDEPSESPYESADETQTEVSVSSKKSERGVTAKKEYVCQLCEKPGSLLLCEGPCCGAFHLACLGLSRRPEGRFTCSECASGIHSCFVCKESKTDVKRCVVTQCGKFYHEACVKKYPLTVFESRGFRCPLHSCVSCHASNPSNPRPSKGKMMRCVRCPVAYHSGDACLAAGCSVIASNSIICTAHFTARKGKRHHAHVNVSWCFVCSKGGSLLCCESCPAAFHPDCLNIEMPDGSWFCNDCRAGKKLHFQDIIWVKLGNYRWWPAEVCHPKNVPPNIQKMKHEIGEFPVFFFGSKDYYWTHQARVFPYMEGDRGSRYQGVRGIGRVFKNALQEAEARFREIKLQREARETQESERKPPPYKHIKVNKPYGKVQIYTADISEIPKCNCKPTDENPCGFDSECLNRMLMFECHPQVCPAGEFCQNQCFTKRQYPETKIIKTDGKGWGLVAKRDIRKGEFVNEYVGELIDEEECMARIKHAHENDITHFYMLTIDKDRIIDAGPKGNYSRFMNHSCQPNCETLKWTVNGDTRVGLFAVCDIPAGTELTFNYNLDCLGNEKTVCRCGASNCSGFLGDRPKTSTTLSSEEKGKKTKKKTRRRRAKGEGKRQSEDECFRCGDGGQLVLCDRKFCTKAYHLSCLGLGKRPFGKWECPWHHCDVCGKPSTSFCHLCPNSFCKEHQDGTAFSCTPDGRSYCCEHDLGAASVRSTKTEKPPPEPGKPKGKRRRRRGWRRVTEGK
# GC-B act = human GC-B receptor activators, primary screen, HEK293 GC-B cells, cGMP TR-FRET, EC30 CNP. activation, % at 10 µM. Atrial natriuretic peptide receptor 2 (Homo sapiens), P20594. 370,000 compounds, 0.11% hits. AID 1920062, 2024. 0% at EC30 CNP, 100% saturating CNP;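 active = activation at 10 µM reaching about 35% in either raw or pattern-adjusted values, limit read from the data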
# CASP6 VEID inh = human caspase-6 inhibitors, primary screen, biochemical, VEID-R110 fluorescence, single point, set 2; 350,000 compounds, 0.53% hits; purified caspase-6, Z-VEID-R110 cleavage fluorescence; inhibition, % at 12.5 µM;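 active = mean inhibition across replicates at least about 35%, with every replicate also reaching that limit, limit read from the data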
# FN deposit inh = inhibitors of fibronectin matrix deposition, primary screen, AH1F cells, Alexa488-fibronectin fluorescence, plate reader. AH1F fibroblasts, overnight. inhibition, % at 12.6 µM. 350,000 compounds, 0.086% hits;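 active = mean inhibition across replicates of 30% or more, regardless of how many single replicates reach that level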
#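 Material – AH1F fibroblast monolayer, labelled fibronectin deposition · Reagent – labelled fibronectin 24 nM · Timing – 1 h adhesion, overnight exposure · Measured by – fluorescence at 485 nm excitation, 525 nm emission · Read-out – inhibition of fibronectin deposition signal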
# CaV13 ICDI inh = Primary screen for inhibitors of IQ motif and Ca2+-dependent inactivation inhibitor domain binding in CACNA1D, Förster resonance energy transfer in living cells, … | inhibition, % at 12.3 µM | HEK cells, CFP/YFP FRET ICDI-IQ, plate reader, 10 min; percent FRET-ratio fall versus neutral wells | 340,000 compounds, 0.098% hits;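 active = mean replicate inhibition of at least 30% and at least 1% of replicates passing that level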
# NPR1 activator = GC-A stimulated cGMP production enhancers – HEK293 GC-A cells, cGMP TR-FRET, EC30 ANP, primary screen. 0% at EC30 ANP, 100% saturating ANP. activation, % at 10 µM. 370,000 compounds, 0.14% hits; in the data active = activation above about 40%
# CASP1 counter = human caspase-1 inhibitors, dose response, selectivity assay for caspase-6 inhibitor project, biochemical, Z-YVAD-R110 fluorescence, cherry-pick, set 2; purified caspase-1, Z-YVAD-R110 cleavage fluorescence; shares compounds with CASP6 VEID inh; activity change, negative = inhibition, % at 35 µM; 100 tested, under 10 active;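 active = compounds lowering fluorescence whose fitted half-maximal concentration is no more than twice their top tested dose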
# A number is an active result; . = inactive; / = not tested or not shown.
SMILES,NSD2 HMT inh,GC-B act,CASP6 VEID inh,FN deposit inh,CaV13 ICDI inh,NPR1 activator,others
COc1cc2c(cc1OC)-c1c(OC)c(OC)cc3c1[C@H](C2)N(C)CC3,/,.,58,.,.,.,CASP1 counter=.
Cc1ccc(-n2c(C)cc(/C=C3/C(=O)NC(=O)N(Cc4ccco4)C3=O)c2C)cc1,.,.,/,.,.,.,
Cc1ccccc1-n1c(C)cc(/C=C2/C(=O)NC(=O)N(Cc3ccco3)C2=O)c1C,.,.,.,.,.,.,
COC(=O)c1c(C)n(Cc2ccco2)c2ccc(O)cc12,.,.,.,/,.,47,
CC(=O)N1C[C@@H]2C(c3ccc(Br)cc3)[C@H](C1)N2CC1CC1 (some centres undefined),/,/,/,.,/,/,
O=C1CC=C2C3CC4N(CCC45c4ccccc4N1C25)CC3=CCO (centres undefined),.,.,.,.,.,.,
Cc1cc(/C=C2\C(=O)NC(=O)N(Cc3ccco3)C2=O)c(C)n1-c1ccc(O)cc1,.,.,69,.,.,.,
CC[C@H](C)[C@@H]1NC(=O)CNC(=O)c2csc(n2)[C@H](C(C)(C)O)OC(=O)C(C)(C)[C@H](CCCC(C)(Cl)Cl)OC(=O)c2csc1n2,/,.,40,48,.,.,
CC(C)c1ccc(C(c2c(O)c3ccccc3oc2=O)c2c(O)c3ccccc3oc2=O)cc1,.,.,66,.,.,.,
COc1ccc(CC2=NCCc3cc(OC)c(OC)cc32)cc1OC,/,.,/,.,.,.,
O=C(O)c1ccc([N+](=O)[O-])c([N+](=O)[O-])c1,.,.,41,.,.,.,
Cc1c(C(=O)Nc2ccccc2)c2cc(O)ccc2n1Cc1ccccc1,.,.,.,.,.,61,
O=C1C(=O)c2ccccc2-c2ccccc21,/,.,54,56,.,.,
O=C(Cc1ccccc1)N1C[C@H]2[C@@H](c3ccccc31)[C@H](CO)N2Cc1ccccc1,/,/,.,/,/,/,
CN1CCN(c2ccc([N+](=O)[O-])c3no[n+]([O-])c23)CC1,97,.,.,.,.,.,
O=[N+]([O-])c1ccc(O)c([N+](=O)[O-])c1,/,.,.,.,.,.,
O=C1NC(=O)C(=Cc2ccc(-c3ccc(S(=O)(=O)N4CCOCC4)cc3)o2)C(=O)N1,/,.,.,.,.,.,
CCN(CC)c1ccc(CN2CC=C(c3ccc(F)cc3)CC2)cc1,54,.,/,/,/,.,
O=C1NC(=O)N(c2ccccc2)C(=O)/C1=C/C=C/c1ccco1,/,.,.,.,.,.,
CCC1CO/C(=C(\C(Cl)=C(Cl)Cl)[N+](=O)[O-])N1Cc1ccc(Cl)nc1 (centres undefined),.,.,.,.,.,.,
C=CCN1C(=O)/C(=C\c2ccc(N3CCOCC3)o2)C(=O)NC1=S,.,.,.,/,/,.,
CSCCC(c1nnnn1Cc1ccccc1)N1CCC(n2c(=O)[nH]c3ccccc32)CC1 (centres undefined),/,.,.,.,.,.,
O=C1CNC[C@H]2[C@H](c3ccc(Br)cc3)[C@@H](CO)N12,/,/,.,.,/,/,
Cc1cccc(N2C(=O)NC(=O)/C(=C\C=C\c3ccco3)C2=O)c1,/,.,.,.,.,.,
CCN(CC)C(=O)Cn1cc(/C=C2\C(=O)NC(=O)N(c3ccccc3F)C2=O)c2ccccc21,.,.,.,.,.,44,
SMILES,NSD2 HMT inh,GC-B act,CASP6 VEID inh,FN deposit inh,CaV13 ICDI inh,NPR1 activator,others
COc1cc(/C=C/c2nc3ccccc3c(=O)n2-c2ccc(O)cc2)ccc1O,.,35,.,.,.,.,
CN1C(=O)/C(=C/C=C/c2ccco2)C(=O)NC1=S,/,.,76,.,.,.,
Cc1cc(/C=C2\C(=O)NC(=O)N(Cc3ccco3)C2=O)c(C)n1-c1ccc(C(=O)O)cc1,/,.,71,.,.,.,
O=C(Cc1cccnc1)N1CCCCN2[C@H](CO)[C@@H](c3ccc(/C=C/c4ccccc4)cc3)[C@@H]2C1,/,/,.,/,/,/,
O=C(Cc1ccccn1)N1CC2(C1)[C@H](c1ccccc1)[C@H](CO)N2Cc1ccccn1,/,/,.,/,/,/,
CC(C)NC(=O)N1C[C@@H]2C(c3ccc(Br)cc3)[C@H](C1)N2CC1CC1 (some centres undefined),/,/,/,.,/,/,
O=C(Cc1ccccn1)N1CC2(C1)[C@H](c1ccccc1)[C@@H](CO)N2Cc1ccccn1,/,/,.,/,/,/,
O=C1C(=O)c2cccc3cccc1c23,.,.,.,.,.,.,
COc1ccc(Cc2nccc3cc(OC)c(OC)cc23)cc1OC,/,.,54,.,.,.,
CCOC(=O)[C@@H]1[C@@H]2NC(=O)N(C)[C@@]1(C)Oc1ccccc12,/,/,.,/,/,/,
O=c1[nH]c2ccccc2n1C1CCN(C(CCc2ccccc2)c2nnnn2Cc2ccccc2)CC1 (centres undefined),/,.,.,41,.,.,
C=C1[C@@H](C)C2[C@H](Cc3ccccc3)NC(=O)[C@]23[C@H](OC(C)=O)/C=C/[C@@](C)(O)C(=O)[C@@H](C)C/C=C/[C@H]3[C@@H]1O (some centres undefined),/,.,/,/,/,.,
CS(=O)(=O)N1C[C@@H]2C(c3ccc(Br)cc3)[C@H](C1)N2CC1CC1 (some centres undefined),/,/,/,.,/,/,
CN(C)CC(C(=O)Cc1ccccc1)c1ccccc1 (centres undefined),.,.,.,32,.,.,
CCOC(=O)C1CCN(/C=C2/C(=O)NC(=O)N(Cc3ccco3)C2=O)CC1,.,.,55,/,/,.,
CCn1c(C)c(C(=O)Nc2ccc(OC)cc2)c2cc(OC)ccc21,.,.,.,.,.,.,
CC(=O)N1C2CN(C)CC1C2c1ccc(Br)cc1 (centres undefined),/,/,/,.,/,/,
Cc1ccccc1N1C(=O)NC(=O)/C(=C\c2cnn(-c3ccccc3)c2)C1=O,.,.,.,.,.,45,
CC(=O)c1c(C)n(Cc2ccccc2Cl)c2ccc(O)cc12,.,.,.,.,.,83,
C[C@H](CO)N1C[C@H](C)[C@@H](CN(C)C(=O)Oc2ccccc2)OCc2ccccc2-c2c(n(C)c3ccccc23)C1=O,/,/,/,.,/,/,

# Assay outcomes deposited in PubChem BioAssay by several laboratories.
